# Data published in PMC7228743 (Science Advances, 2020).
# Assays:
# Serum stability assay = type: in vitro ADME; conditions: 25% (v/v) pooled human serum, 37°C, 24 hours; RP-HPLC peak area at 215 nm
# Procedure, shortened: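 Peptides dissolved in H2O/MeCN (70:30 v/v), diluted into 25% (v/v) aqueous pooled serum from human male AB plasma, and held at 37°C for 24 hours. Samples were quenched with an equal volume of MeCN on ice for 20 min, then centrifuged at 4°C for 15 min. Supernatant was diluted in H2O (0.1% TFA) to 0.1 mg/ml and run on RP-HPLC. Intact peptide was taken from the elution peak area at 215 nm.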
# hGLP-1R = hGLP-1R (Homo sapiens, UniProt P43220); experiment: In vitro GLP-1R activation assay; type: cell-based; conditions: ratio of cAMP EC50 values, 39.79 nM versus […]
# hGLP-1R, sequence (P43220 24-463): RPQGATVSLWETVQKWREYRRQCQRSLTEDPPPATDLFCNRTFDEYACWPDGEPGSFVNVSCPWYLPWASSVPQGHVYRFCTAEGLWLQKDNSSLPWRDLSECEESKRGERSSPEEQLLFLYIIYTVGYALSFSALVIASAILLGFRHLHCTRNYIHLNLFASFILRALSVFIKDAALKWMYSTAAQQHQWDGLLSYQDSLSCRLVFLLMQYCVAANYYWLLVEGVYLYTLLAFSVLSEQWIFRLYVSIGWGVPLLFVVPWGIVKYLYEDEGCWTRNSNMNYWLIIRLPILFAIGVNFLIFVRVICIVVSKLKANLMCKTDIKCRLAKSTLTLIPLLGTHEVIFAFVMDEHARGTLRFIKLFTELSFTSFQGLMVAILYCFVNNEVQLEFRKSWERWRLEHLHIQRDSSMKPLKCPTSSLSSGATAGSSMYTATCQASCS
Stability in the presence of serum (in words) (Serum stability assay),Potency of 3 relative to capped GLP-1 2 (fold lower) (hGLP-1R),SMILES
remarkable stability,~ 10 fold,CC[C@H](C)[C@@H](CN(CC(=O)N[C@@H](Cc1c[nH]c2ccccc12)CN(CC(=O)N[C@H](CN(CC(=O)NCCN(CC(N)=O)S(=O)(=O)CCN)S(=O)(=O)CCN)C(C)C)S(=O)(=O)CC(C)C)S(C)(=O)=O)NC(=O)CN(C[C@H](CCC(=O)O)NC(=O)CN(C[C@H](C)NC(=O)CN(C[C@H](CCCCN)NC(=O)CN(C[C@H](CCC(=O)O)NC(=O)CN(C[C@H](Cc1ccc(O)cc1)NC(=O)CN(C[C@H](CO)NC(=O)CN(C[C@H](CC(=O)O)NC(=O)CN(C[C@@H](NC(=O)CN(C[C@@H](NC(=O)CN(C[C@H](CCC(=O)O)NC(=O)CN(C[C@H](Cc1ccccc1)NC(C)=O)S(C)(=O)=O)S(C)(=O)=O)[C@@H](C)O)S(=O)(=O)Cc1ccccc1)[C@@H](C)O)S(C)(=O)=O)S(=O)(=O)CC(C)C)S(C)(=O)=O)S(=O)(=O)CC(C)C)S(C)(=O)=O)S(C)(=O)=O)S(=O)(=O)CCN)S(=O)(=O)Cc1ccccc1 [compound 3]
remarkable stability,,CC[C@H](C)[C@@H](CN(CC(=O)N[C@@H](Cc1c[nH]c2ccccc12)CN(CC(=O)N[C@H](CN(CC(=O)NCCN(CC(N)=O)S(=O)(=O)CCN)S(=O)(=O)CCN)C(C)C)S(=O)(=O)CC(C)C)S(C)(=O)=O)NC(=O)CN(C[C@H](CCC(=O)O)NC(=O)CN(C[C@H](C)NC(=O)CN(C[C@H](CCCCN)NC(=O)CN(C[C@H](CCC(=O)O)NC(=O)CN(C[C@H](Cc1ccc(O)cc1)NC(=O)CN(C[C@H](CO)NC(=O)CN(C[C@H](CC(=O)O)NC(=O)CN(C[C@@H](NC(=O)CN(C[C@@H](NC(=O)CN(C[C@H](CCC(=O)O)NC(=O)CN(C[C@H](Cc1ccccc1)NC(C)=O)S(C)(=O)=O)S(C)(=O)=O)[C@@H](C)O)S(=O)(=O)Cc1ccccc1)[C@@H](C)O)S(C)(=O)=O)S(=O)(=O)CC(C)C)S(=O)(=O)c1ccc(OC)cc1)S(=O)(=O)CC(C)C)S(C)(=O)=O)S(C)(=O)=O)S(=O)(=O)CCN)S(=O)(=O)Cc1ccccc1 [compound 5]
